{"source": "ChEMBL document CHEMBL3593206", "about": "“SAR Studies of Exosite-Binding Substrate-Selective Inhibitors of A Disintegrin And Metalloprotease 17 (ADAM17) and Application as Selective in Vitro Probes” (J Med Chem, 2015)", "key": {"[1]": {"target": "T1, Disintegrin and metalloproteinase domain-containing protein 10 (Homo sapiens) (UniProt O14672)", "T1 sequence (whole entry)": "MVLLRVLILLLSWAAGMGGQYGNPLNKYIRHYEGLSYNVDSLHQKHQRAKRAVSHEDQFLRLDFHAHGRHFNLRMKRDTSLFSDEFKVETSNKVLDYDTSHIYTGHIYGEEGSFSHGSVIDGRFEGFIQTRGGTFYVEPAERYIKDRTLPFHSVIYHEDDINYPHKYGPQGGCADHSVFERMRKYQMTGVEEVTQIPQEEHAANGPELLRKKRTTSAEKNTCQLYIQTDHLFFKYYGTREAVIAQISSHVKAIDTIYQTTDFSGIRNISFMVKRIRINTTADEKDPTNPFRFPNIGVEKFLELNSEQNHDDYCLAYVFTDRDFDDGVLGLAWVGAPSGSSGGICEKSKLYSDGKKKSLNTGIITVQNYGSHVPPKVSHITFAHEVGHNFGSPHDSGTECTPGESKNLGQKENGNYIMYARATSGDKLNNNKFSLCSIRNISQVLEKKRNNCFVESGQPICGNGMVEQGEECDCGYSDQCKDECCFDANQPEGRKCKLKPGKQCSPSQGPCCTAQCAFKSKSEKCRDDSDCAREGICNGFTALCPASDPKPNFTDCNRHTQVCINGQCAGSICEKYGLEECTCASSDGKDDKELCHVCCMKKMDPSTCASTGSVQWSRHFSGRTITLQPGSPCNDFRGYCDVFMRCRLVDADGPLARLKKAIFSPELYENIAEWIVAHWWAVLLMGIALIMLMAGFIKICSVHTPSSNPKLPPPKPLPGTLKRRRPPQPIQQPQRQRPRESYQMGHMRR", "conditions": "A549, 10 uM"}, "[2]": {"target": "T1, Disintegrin and metalloproteinase domain-containing protein 10 (Homo sapiens)", "assay": "Inhibition of ADAM10 (unknown origin) at 100 uM preincubated for 30 mins followed by substrate addition measured every 30 mins for 2 hrs by fluorescence assay relative to control", "procedure,_shortened": "(§1)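 Enzyme at 30 nM (3× solution) in 10 mM Hepes, 0.001% Brij-35, pH 7.5. Inhibitor series of 10 points, 1:3, from 300 μM, preincubated 30 min at RT. Glycosylated substrate added from a 30 μM 3× solution. Fluorescence (ex 360/em 460 nm) read every 30 min for 2 h. Inhibition taken from hydrolysis rates against substrate-only and substrate-plus-enzyme wells.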"}, "[3]": {"target": "T2, Disintegrin and metalloproteinase domain-containing protein 10 (Homo sapiens, UniProt O14672)", "T2 sequence (O14672 whole entry)": "T1 sequence (whole entry)", "assay": "Inhibition of ADAM10 (unknown origin) preincubated for 30 mins followed by substrate addition measured every 30 mins for 2 hrs by fluorescence assay", "procedure,_shortened": "as §1"}, "[4]": {"target": "T3, Disintegrin and metalloproteinase domain-containing protein 17 (Homo sapiens, UniProt P78536)", "T3 sequence (P78536 whole entry, the tested form may be a part)": "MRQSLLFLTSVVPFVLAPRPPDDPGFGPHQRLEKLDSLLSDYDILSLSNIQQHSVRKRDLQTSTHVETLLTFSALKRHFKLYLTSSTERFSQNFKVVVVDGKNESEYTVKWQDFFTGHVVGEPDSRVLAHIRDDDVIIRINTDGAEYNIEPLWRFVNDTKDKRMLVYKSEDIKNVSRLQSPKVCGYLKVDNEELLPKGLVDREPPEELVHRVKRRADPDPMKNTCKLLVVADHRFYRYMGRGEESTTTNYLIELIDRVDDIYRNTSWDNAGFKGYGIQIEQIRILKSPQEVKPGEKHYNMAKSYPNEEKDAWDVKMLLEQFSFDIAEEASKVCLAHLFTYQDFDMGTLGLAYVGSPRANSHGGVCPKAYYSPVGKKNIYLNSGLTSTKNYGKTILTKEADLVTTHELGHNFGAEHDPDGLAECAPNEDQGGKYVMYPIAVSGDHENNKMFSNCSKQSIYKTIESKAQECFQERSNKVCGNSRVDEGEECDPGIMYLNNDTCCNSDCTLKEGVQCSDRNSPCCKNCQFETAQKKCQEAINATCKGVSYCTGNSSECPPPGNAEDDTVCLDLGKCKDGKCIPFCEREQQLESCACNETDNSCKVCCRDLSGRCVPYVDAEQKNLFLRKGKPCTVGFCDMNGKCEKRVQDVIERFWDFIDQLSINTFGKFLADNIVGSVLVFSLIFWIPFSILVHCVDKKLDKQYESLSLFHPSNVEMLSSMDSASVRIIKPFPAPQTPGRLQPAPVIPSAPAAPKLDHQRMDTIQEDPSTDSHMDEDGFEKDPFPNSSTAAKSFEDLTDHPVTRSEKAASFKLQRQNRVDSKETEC", "assay": "Inhibition of ADAM17 (unknown origin) preincubated for 30 mins followed by substrate addition measured every 30 mins for 2 hrs by fluorescence assay", "procedure,_shortened": "as §1"}, "[5]": {"target": "T4, 72 kDa type IV collagenase (Homo sapiens, UniProt P08253)", "assay": "Inhibition of MMP2 (unknown origin) using Mca-KLPGL-Dnp-AR as substrate preincubated for 30 mins followed by substrate addition measured after 1 hr by fluorescence assay", "procedure,_shortened": "(§2)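 Inhibitor as 10-point 1:3 dilutions from 300 μM, 30 min at RT. Substrate added from a 30 μM 3× solution. Single fluorescence read (ex 324/em 393 nm) after 1 h at RT.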"}, "Neutrophil collagenase [6]": {"target": "T5, Neutrophil collagenase (Homo sapiens, UniProt P22894)", "assay": "Inhibition of MMP8 (unknown origin) using Mca-KLPGL-Dnp-AR as substrate preincubated for 30 mins followed by substrate addition measured after 1 hr by fluorescence assay", "procedure,_shortened": "as §2"}, "[7]": {"target": "T6, Matrix metalloproteinase-9 (Homo sapiens, UniProt P14780)", "T6 sequence (P14780 whole entry)": "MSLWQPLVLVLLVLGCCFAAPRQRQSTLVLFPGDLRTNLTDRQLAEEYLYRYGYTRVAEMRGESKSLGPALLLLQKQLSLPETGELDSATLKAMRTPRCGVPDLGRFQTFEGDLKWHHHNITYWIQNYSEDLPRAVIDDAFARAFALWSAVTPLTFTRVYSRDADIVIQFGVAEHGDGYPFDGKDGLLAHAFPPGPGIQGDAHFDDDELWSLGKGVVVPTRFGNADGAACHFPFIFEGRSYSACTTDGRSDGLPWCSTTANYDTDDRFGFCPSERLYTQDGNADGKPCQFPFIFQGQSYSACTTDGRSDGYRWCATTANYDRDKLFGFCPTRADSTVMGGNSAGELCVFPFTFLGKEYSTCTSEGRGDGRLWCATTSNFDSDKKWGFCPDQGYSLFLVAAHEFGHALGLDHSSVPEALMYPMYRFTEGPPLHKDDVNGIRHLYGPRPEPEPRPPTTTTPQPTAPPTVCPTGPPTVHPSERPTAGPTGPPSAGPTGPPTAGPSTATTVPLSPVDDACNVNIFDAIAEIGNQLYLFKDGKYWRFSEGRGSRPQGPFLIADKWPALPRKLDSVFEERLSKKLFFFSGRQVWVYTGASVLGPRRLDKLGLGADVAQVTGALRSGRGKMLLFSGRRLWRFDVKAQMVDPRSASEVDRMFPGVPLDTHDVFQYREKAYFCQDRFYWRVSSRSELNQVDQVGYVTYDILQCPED", "assay": "Inhibition of MMP9 (unknown origin) using Mca-KLPGL-Dnp-AR as substrate preincubated for 30 mins followed by substrate addition measured after 1 hr by fluorescence assay", "procedure,_shortened": "as §2"}, "[8]": {"target": "Matrix metalloproteinase-14 (Homo sapiens, UniProt P50281)", "assay": "Inhibition of MMP14 (unknown origin) using Mca-KLPGL-Dnp-AR as substrate preincubated for 30 mins followed by substrate addition measured after 1 hr by fluorescence assay", "procedure,_shortened": "as §2"}, "[9]": {"target": "T4, 72 kDa type IV collagenase", "assay": "Inhibition of MMP2 (unknown origin) using Mca-KLPGL-Dnp-AR as substrate at 100 uM preincubated for 30 mins followed by substrate addition measured after 1 hr by fluorescence assay relative to control", "procedure,_shortened": "as §2"}, "Neutrophil collagenase [10]": {"target": "T5, Neutrophil collagenase", "assay": "Inhibition of MMP8 (unknown origin) using Mca-KLPGL-Dnp-AR as substrate at 100 uM preincubated for 30 mins followed by substrate addition measured after 1 hr by fluorescence assay relative to control", "procedure,_shortened": "as §2"}, "[11]": {"target": "T6, Matrix metalloproteinase-9", "assay": "Inhibition of MMP9 (unknown origin) using Mca-KLPGL-Dnp-AR as substrate at 100 uM preincubated for 30 mins followed by substrate addition measured after 1 hr by fluorescence assay relative to control", "procedure,_shortened": "as §2"}, "[12]": {"target": "T3, Disintegrin and metalloproteinase domain-containing protein 17", "assay": "Inhibition of ADAM17 (unknown origin) at 100 uM preincubated for 30 mins followed by substrate addition measured every 30 mins for 2 hrs by fluorescence assay relative to control", "procedure,_shortened": "as §1"}, "[13]": {"assay": "Cytotoxicity against CHOK1 cells assessed as inhibition of cell viability up to 33 uM after 72 hrs by CellTiter-Glo assay", "type": "cell-based, Cricetulus griseus", "conditions": "chinese hamster, cho-k1, 72 h"}, "A549": {"test_system": "A549", "assay": "Cytotoxicity against human A549 cells assessed as inhibition of cell viability up to 33 uM after 72 hrs by CellTiter-Glo assay", "type": "cell-based", "conditions": "a549, 72 h"}, "[14]": {"target": "T3, Disintegrin and metalloproteinase domain-containing protein 17", "assay": "Inhibition of ADAM17 in human THP1 cells assessed as inhibition of LPS-stimulated TNFalpha cleavage at 25 uM after 1 hr by AlphaScreen assay relative to control", "type": "cell-based", "conditions": "THP-1", "procedure,_shortened": "(§3)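 THP-1 cells grown in RPMI 1640 with 10% FBS and 0.05 mM 2-mercaptoethanol; 3000 cells per well. Compound given in 3% DMSO for 1 h, then LPS added (1 μg/mL final) and cells incubated overnight at 37 °C. TNFα detected by AlphaScreen using anti-TNFα acceptor beads and streptavidin donor beads, each step 1 h in the dark at RT.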"}, "[15]": {"target": "T3, Disintegrin and metalloproteinase domain-containing protein 17", "assay": "Inhibition of ADAM17 in human THP1 cells assessed as inhibition of LPS-stimulated TNFalpha cleavage after 1 hr by AlphaScreen assay", "type": "cell-based, THP-1", "procedure,_shortened": "as §3"}, "[16]": {"target": "T3, Disintegrin and metalloproteinase domain-containing protein 17", "assay": "Inhibition of ADAM17 in human HT1080 cells assessed as inhibition of PMA-stimulated PTK7 L622D mutant shedding at 25 to 100 uM after 16 hrs by Western blot analysis", "type": "cell-based", "conditions": "HT-1080", "procedure,_shortened": "(§4)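 PTK7 shedding tested at 25, 50 and 100 μM in PMA-stimulated cells. HT1080 fibrosarcoma cells carried the L622D PTK7 mutant uncleavable by MT1-MMP; SW480 colorectal cells expressed wild-type PTK7 endogenously. Soluble PTK7 was detected.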"}, "[17]": {"target": "T3, Disintegrin and metalloproteinase domain-containing protein 17", "assay": "Inhibition of ADAM17 in human SW480 cells assessed as inhibition of PMA-stimulated wild type PTK7 shedding at 25 to 100 uM after 16 hrs by Western blot analysis", "type": "cell-based", "procedure,_shortened": "as §4"}, "[18]": {"target": "T3, Disintegrin and metalloproteinase domain-containing protein 17", "assay": "Inhibition of ADAM17 in human A549 cells assessed as inhibition of PMA-stimulated heregulin shedding at 40 uM incubated for 1 hr followed by PMA stimulation measured after 1 hr", "type": "cell-based", "procedure,_shortened": "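Heregulin shedding in A549 cells, with all compounds tested at 40 μM.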"}, "[19]": {"target": "T3, Disintegrin and metalloproteinase domain-containing protein 17", "assay": "Inhibition of ADAM17 in human A549 cells assessed as effect on PMA-stimulated TGFalpha shedding up to 100 uM preincubated for 1 hr followed by PMA stimulation measured after 1 hr by ELISA", "type": "cell-based", "procedure,_shortened": "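TGFα shedding from PMA-treated A549 cells tested up to 100 μM. Marimastat at 10 μM served as control, with a non-PMA-treated control included; soluble TGFα measured in the supernatant.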"}, "[20]": {"target": "T3, Disintegrin and metalloproteinase domain-containing protein 17", "assay": "Inhibition of ADAM17 in human EAhy926 cells assessed as inhibition of neprilysin shedding at 15 uM relative to control", "type": "cell-based"}}, "note": "Activity calls are given as the source filed them. No cut-off for these calls is given here.", "data": [{"smiles": "CNC(=O)[C@@H](NC(=O)[C@H](CC(C)C)[C@H](O)C(=O)NO)C(C)(C)C", "values": [{"measurement": "inhibition", "setting": "[1]", "value": "Active"}]}, {"smiles": "CCC[C@H]1CNC(=O)C(=O)N1C[C@@H]1CCCN1C[C@@H](CC1CCCCC1)N1C[C@H](Cc2ccccc2)N(CCc2ccccc2)C(=O)C1=O", "values": [{"measurement": "inhibition", "setting": "[2]", "value": 0, "unit": "%"}, {"measurement": "IC50", "setting": "[3]", "value": "> 100", "unit": "µM"}, {"measurement": "IC50", "setting": "[4]", "value": 4.3, "unit": "µM"}, {"measurement": "IC50", "setting": "[5]", "value": "> 100", "unit": "µM"}, {"measurement": "IC50", "setting": "Neutrophil collagenase [6]", "value": "> 100", "unit": "µM"}, {"measurement": "IC50", "setting": "[7]", "value": "> 100", "unit": "µM"}, {"measurement": "IC50", "setting": "[8]", "value": "> 100", "unit": "µM"}, {"measurement": "inhibition", "setting": "[9]", "value": 0, "unit": "%"}, {"measurement": "inhibition", "setting": "Neutrophil collagenase [10]", "value": 0, "unit": "%"}, {"measurement": "inhibition", "setting": "[11]", "value": 0, "unit": "%"}, {"measurement": "inhibition", "setting": "[12]", "value": 100, "unit": "%"}, {"measurement": "Activity", "setting": "[13]", "value": "Non-toxic"}, {"measurement": "Activity", "setting": "A549", "value": "Non-toxic"}, {"measurement": "inhibition", "setting": "[14]", "value": 60, "unit": "%"}, {"measurement": "IC50", "setting": "[15]", "value": 28, "unit": "µM"}, {"measurement": "inhibition", "setting": "[16]", "value": 0, "unit": "%"}, {"measurement": "inhibition", "setting": "[17]", "value": 0, "unit": "%"}, {"measurement": "inhibition", "setting": "[18]", "value": 28, "unit": "%"}, {"measurement": "inhibition", "setting": "[19]", "value": 0, "unit": "%"}, {"measurement": "inhibition", "setting": "[20]", "value": 38, "unit": "%"}]}]}
